Among the data in ChEMBL document CHEMBL3352023, “C-terminal residue optimization and fragment merging: discovery of a potent Peptide-hybrid inhibitor of dengue protease” (ACS Med Chem Lett, 2014) are inhibition, IC50 and Ki values, retold here.

Active and inactive are the calls of the source. The calls are words filed in the database; no cut-off is given here. Square brackets hold non-standard residues; d marks the D form. Peptide text beside a SMILES is read from it. * marks the point of attachment. ξ: configuration not given here. Phe(4-NO2) = N[C@@H](Cc1ccc([N+](=O)[O-])cc1)C(=O)O; Phe(4-CN) = N#Cc1ccc(C[C@H](N)C(=O)O)cc1; 2Pal = N[C@@H](Cc1ccccn1)C(=O)O; 3Pal = N[C@@H](Cc1cccnc1)C(=O)O; Cha = N[C@@H](CC1CCCCC1)C(=O)O; Phg = N[C@H](C(=O)O)c1ccccc1; Tle = CC(C)(C)[C@H](N)C(=O)O; ξTic = O=C(O)C1Cc2ccccc2CN1; ξChg = NC(C(=O)O)C1CCCCC1; 3Abz = Nc1cccc(C(=O)O)c1; 4Abz = Nc1ccc(C(=O)O)cc1; Nva = CCC[C@H](N)C(=O)O; 2Abz = Nc1ccccc1C(=O)O; ξPip = O=C(O)C1CCCCN1; ξPra = C#CCC(N)C(=O)O; Aib = CC(C)(N)C(=O)O; Bz = O=C(c1ccccc1)*; βAla = NCCC(=O)O

For assay [1], the target named is Genome polyprotein (West Nile virus) (UniProt P06935). Put plainly: Inhibition of West Nile virus […] NS2B-NS3 protease at 50 uM by homogeneous fluorimetric assay. Put shortly: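 WNV NS2B-NS3 protease percent inhibition, homogeneous fluorimetric assay: enzyme 150 nM, inhibitor 50 μM, substrate 50 μM (Km = 212 μM); triplicate, SD below 10%.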
Sequence of Genome polyprotein (West Nile virus) (P06935 whole entry): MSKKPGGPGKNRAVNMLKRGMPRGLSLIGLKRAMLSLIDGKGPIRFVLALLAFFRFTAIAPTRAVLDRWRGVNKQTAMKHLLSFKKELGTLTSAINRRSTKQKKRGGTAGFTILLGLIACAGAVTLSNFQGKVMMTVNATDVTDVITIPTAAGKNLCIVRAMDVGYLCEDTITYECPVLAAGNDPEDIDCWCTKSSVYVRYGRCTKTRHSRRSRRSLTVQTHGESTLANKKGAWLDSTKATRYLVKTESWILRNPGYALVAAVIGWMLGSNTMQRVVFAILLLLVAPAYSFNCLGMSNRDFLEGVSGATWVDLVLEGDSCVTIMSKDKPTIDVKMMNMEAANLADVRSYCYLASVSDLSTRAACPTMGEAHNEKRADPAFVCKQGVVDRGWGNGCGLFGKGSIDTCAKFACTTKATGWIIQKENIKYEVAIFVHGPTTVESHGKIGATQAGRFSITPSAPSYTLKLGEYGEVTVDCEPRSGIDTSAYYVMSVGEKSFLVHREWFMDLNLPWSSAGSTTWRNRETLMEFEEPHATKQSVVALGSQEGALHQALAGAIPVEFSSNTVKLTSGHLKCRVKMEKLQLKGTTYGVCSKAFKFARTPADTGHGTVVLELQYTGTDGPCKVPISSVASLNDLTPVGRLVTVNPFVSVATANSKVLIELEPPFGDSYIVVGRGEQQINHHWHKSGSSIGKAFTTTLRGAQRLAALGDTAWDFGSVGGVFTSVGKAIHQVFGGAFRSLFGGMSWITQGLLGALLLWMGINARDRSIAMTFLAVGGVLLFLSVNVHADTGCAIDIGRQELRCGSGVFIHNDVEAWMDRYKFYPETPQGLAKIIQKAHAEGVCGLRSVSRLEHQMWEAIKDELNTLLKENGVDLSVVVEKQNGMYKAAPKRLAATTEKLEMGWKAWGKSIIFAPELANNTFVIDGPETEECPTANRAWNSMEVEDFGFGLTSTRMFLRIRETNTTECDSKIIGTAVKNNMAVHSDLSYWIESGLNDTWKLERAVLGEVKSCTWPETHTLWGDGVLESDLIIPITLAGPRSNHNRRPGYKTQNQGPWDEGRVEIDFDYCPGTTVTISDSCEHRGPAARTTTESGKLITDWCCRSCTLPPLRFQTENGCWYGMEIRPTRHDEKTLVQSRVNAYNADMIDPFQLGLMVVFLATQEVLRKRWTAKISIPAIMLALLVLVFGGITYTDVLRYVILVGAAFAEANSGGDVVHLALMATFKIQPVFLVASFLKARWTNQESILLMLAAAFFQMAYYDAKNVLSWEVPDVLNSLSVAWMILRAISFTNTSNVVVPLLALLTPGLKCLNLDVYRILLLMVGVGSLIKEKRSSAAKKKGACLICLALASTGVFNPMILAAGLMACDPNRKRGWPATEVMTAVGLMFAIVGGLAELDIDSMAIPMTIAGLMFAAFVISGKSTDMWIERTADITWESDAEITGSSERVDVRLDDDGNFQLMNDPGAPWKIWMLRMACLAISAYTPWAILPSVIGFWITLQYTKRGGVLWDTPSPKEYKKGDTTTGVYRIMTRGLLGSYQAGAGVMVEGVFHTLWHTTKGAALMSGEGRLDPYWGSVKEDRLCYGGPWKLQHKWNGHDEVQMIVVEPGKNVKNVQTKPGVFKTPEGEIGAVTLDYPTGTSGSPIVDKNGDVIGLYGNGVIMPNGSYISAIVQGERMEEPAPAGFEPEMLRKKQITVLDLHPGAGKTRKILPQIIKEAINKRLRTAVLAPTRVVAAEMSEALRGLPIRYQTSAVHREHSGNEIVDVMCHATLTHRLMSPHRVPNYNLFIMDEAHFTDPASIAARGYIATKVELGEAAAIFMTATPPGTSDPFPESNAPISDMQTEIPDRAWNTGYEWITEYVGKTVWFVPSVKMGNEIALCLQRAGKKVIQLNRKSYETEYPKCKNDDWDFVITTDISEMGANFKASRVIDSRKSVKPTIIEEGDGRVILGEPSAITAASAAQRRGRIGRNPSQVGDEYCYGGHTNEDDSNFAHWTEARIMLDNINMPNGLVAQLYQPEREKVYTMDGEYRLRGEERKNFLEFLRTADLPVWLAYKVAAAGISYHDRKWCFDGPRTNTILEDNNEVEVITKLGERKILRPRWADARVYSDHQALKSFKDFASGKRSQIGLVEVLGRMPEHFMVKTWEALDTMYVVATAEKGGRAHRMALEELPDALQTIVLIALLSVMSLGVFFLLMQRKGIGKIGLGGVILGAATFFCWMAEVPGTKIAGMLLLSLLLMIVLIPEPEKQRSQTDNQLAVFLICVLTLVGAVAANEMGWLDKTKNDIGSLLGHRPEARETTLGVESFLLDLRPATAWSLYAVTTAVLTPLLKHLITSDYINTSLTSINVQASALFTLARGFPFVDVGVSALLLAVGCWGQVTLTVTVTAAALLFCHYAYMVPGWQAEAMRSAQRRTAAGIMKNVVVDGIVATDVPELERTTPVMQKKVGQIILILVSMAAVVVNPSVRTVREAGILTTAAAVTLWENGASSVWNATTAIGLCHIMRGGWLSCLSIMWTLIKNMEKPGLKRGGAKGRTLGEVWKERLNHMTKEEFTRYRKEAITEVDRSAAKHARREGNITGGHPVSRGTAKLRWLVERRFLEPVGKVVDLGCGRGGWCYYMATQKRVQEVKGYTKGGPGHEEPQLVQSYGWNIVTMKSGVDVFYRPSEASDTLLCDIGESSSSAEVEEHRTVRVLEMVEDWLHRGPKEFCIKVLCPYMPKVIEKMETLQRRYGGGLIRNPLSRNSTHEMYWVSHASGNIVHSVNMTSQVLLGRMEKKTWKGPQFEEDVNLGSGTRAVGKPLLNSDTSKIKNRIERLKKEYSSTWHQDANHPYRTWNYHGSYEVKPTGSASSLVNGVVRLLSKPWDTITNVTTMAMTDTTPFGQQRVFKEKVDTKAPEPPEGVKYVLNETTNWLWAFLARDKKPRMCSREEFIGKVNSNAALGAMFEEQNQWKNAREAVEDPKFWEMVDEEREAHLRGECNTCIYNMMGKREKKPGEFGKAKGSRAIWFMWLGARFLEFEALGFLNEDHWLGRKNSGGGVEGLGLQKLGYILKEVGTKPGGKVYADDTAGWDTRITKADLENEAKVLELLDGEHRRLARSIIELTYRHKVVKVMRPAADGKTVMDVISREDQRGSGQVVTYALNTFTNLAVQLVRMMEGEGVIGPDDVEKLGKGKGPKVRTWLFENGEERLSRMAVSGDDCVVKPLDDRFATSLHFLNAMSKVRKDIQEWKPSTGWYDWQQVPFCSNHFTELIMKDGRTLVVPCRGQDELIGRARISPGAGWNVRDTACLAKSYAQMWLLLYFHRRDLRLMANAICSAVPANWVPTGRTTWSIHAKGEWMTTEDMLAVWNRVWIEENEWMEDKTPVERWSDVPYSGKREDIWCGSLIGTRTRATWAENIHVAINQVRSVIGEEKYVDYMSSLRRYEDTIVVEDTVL
Assay [2] addresses Genome polyprotein (dengue virus type 2) (UniProt P12823). Put plainly: Inhibition of Dengue virus serotype 2 NS2B-NS3 protease at 50 uM by homogeneous fluorimetric assay.
In assay [3] the target is Genome polyprotein (dengue virus type 2, UniProt P12823). Nature of the assay: Inhibition of Dengue virus serotype 2 NS2B-NS3 protease by homogeneous fluorimetric assay.
The target in assay [4] is Genome polyprotein (dengue virus type 2) (UniProt P12823). Nature of the assay: Competitive inhibition of Dengue virus serotype 2 NS2B-NS3 protease by aprotinin competition fluorescence assay. Put shortly: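 Active-site binding checked by aprotinin competition: fluorescence decrease followed with increasing inhibitor concentration, then aprotinin added to test recovery of fluorescence.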

Assay [5] has as its target Prothrombin (Homo sapiens) (UniProt P00734). Put plainly: Inhibition of thrombin (unknown origin) at 25 uM by homogeneous fluorimetric assay.
Assay [6] addresses Genome polyprotein (West Nile virus, UniProt P06935). Put plainly: Inhibition of West Nile virus […] NS2B-NS3 protease by homogeneous fluorimetric assay.

Sequence of Genome polyprotein (West Nile virus, UniProt P06935) (P06935 1371-1501 limits assumed): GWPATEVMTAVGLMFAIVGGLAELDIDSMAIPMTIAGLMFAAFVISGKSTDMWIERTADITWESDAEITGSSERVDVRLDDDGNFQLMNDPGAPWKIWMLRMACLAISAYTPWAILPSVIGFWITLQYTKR
Sequence of Genome polyprotein (West Nile virus, UniProt P06935) (P06935 1502-2120 limits assumed): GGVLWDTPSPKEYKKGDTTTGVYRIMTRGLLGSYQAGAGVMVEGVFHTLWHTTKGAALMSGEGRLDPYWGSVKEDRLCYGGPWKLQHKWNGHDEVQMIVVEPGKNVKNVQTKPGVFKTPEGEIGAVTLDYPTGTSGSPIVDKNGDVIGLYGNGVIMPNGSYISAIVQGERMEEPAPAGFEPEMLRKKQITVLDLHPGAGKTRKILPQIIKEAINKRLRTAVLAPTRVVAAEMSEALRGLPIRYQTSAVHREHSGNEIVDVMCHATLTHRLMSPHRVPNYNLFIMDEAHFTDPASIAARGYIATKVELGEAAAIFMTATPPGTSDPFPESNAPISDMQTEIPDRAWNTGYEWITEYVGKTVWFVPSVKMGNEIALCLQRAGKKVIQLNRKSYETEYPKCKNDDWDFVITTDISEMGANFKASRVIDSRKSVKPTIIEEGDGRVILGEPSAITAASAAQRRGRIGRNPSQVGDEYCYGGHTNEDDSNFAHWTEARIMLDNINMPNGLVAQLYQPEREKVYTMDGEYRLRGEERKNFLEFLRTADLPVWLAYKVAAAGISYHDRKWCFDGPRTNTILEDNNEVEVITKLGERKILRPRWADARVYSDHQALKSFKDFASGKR

Usually inhibition stands for the relative decrease from the control value, in per cent. Broadly, the IC50 is the midpoint of a concentration-inhibition curve. A low value points to greater potency. For `N=C(N)NCCC[C@H](NC(=O)c1ccc(/C=C2\SC(=O)N(C3CCCC3)C2=O)cc1)C(=O)N[C@@H](CCCCN)C(=O)N[C@H](C(N)=O)c1ccccc1`, the inhibition was 98.4% in assay [1], 99.6% in assay [2], “Dose-dependent effect” in assay [4] and 9.2% in assay [5]. Further, the midpoint of inhibition in assay [3], the IC50, lay at 0.6 µM.
Turning to `N=C(N)NCCC[C@H](NC(=O)c1ccccc1)C(=O)N[C@@H](CCCCN)C(=O)N[C@@H](Cc1ccccc1)C(N)=O` (Bz-Arg-Lys-Phe-NH2), the results for the inhibition in assay [1], in assay [2] and in assay [5] were 18.2%, 80.7% and 7.2%, respectively. The IC50 in assay [3] is 11.9 µM.
`N=C(N)NCCC[C@H](NC(=O)c1ccccc1)C(=O)N[C@@H](CCCCN)C(=O)N1CCC[C@H]1C(N)=O` (Bz-Arg-Lys-Pro-NH2): the values for the inhibition in assay [1] and in assay [2] were 3.6% and 20%, respectively. Further, half-maximal inhibition in assay [3] (IC50) was put at 192 µM. For the same molecule, the inhibition entry in assay [5] was “inactive”.
`N=C(N)NCCC[C@H](NC(=O)c1ccccc1)C(=O)N[C@@H](CCCCN)C(=O)N[C@@H](CO)C(N)=O` (Bz-Arg-Lys-Ser-NH2): the inhibition in assay [1] was 21.9%; in assay [2] it was 57.9%; in assay [5] it was 6.2%. The same molecule had an IC50 in assay [3] of 30.1 µM.
Turning to `C[C@@H](O)[C@H](NC(=O)[C@H](CCCCN)NC(=O)[C@H](CCCNC(=N)N)NC(=O)c1ccccc1)C(N)=O` (Bz-Arg-Lys-Thr-NH2), the inhibition in assay [1] amounted to 16.5%; in assay [2], 32.1%. The same molecule yielded an IC50 in assay [3] of 98.6 µM. In addition, the inhibition result in assay [5] is “inactive”.
Taken in the same sequence, the figures for `N=C(N)NCCC[C@H](NC(=O)c1ccccc1)C(=O)N[C@@H](CCCCN)C(=O)N[C@@H](Cc1c[nH]c2ccccc12)C(N)=O` (Bz-Arg-Lys-Trp-NH2) were 32.8%, 74.1%, 17.6 µM and “inactive”.
Consider `N=C(N)NCCC[C@H](NC(=O)c1ccccc1)C(=O)N[C@@H](CCCCN)C(=O)N[C@@H](Cc1ccc(O)cc1)C(N)=O` (Bz-Arg-Lys-Tyr-NH2), for which the inhibition in assay [1] was 12.9%; in assay [2], 82.3%; in assay [5], 7.9%. In assay [3], this molecule had an IC50 of 7.4 µM.
In the case of `CC(C)[C@H](NC(=O)[C@H](CCCCN)NC(=O)[C@H](CCCNC(=N)N)NC(=O)c1ccccc1)C(N)=O` (Bz-Arg-Lys-Val-NH2), the inhibition in assay [1] is 18.3%; in assay [2], 60%; in assay [5] it was 4.9%. This molecule also registered an IC50 in assay [3] of 28.8 µM.
For `N=C(N)NCCC[C@H](NC(=O)c1ccccc1)C(=O)N[C@@H](CCCCN)C(=O)Nc1ccccc1C(N)=O` (Bz-Arg-Lys-[2Abz]-NH2), the results for the inhibition in assay [1], in assay [2] and in assay [5] were 8.7%, 62% and 6.4%, respectively. Further, it took 15.8 µM to reach half-maximal inhibition in assay [3] (IC50).
For the molecule `N=C(N)NCCC[C@H](NC(=O)c1ccccc1)C(=O)N[C@@H](CCCCN)C(=O)N[C@@H](Cc1ccccn1)C(N)=O` (Bz-Arg-Lys-[2Pal]-NH2), the inhibition is 9.8% in assay [1] and 53% in assay [2]. The IC50 in assay [3] is 44.3 µM. For the same molecule, in assay [5], the inhibition entry is “inactive”.
For the molecule `N=C(N)NCCC[C@H](NC(=O)c1ccccc1)C(=O)N[C@@H](CCCCN)C(=O)Nc1cccc(C(N)=O)c1` (Bz-Arg-Lys-[3Abz]-NH2), the figures for the inhibition in assay [1], in assay [2] and in assay [5] were 23%, 27% and 5.6%, respectively. The same molecule displayed an IC50 in assay [3] of 96.6 µM.
On to `N=C(N)NCCC[C@H](NC(=O)c1ccccc1)C(=O)N[C@@H](CCCCN)C(=O)N[C@@H](Cc1cccnc1)C(N)=O` (Bz-Arg-Lys-[3Pal]-NH2), for which the figures for the inhibition in assay [1] and in assay [2] were 12.5% and 61.3%, respectively. In addition, in assay [3], the IC50 worked out at 30.1 µM. In addition, in assay [5], the inhibition entry is “inactive”.
As to `N=C(N)NCCC[C@H](NC(=O)c1ccccc1)C(=O)N[C@@H](CCCCN)C(=O)Nc1ccc(C(N)=O)cc1` (Bz-Arg-Lys-[4Abz]-NH2), the inhibition in assay [1] amounted to 17.9%; in assay [2] it was 27.5%; in assay [5], 9.2%. This molecule came in with an IC50 in assay [3] of 92.2 µM.
For the molecule `CC(C)(NC(=O)[C@H](CCCCN)NC(=O)[C@H](CCCNC(=N)N)NC(=O)c1ccccc1)C(N)=O` (Bz-Arg-Lys-[Aib]-NH2), the inhibition is 13.7% in assay [1] and 55% in assay [2]. The midpoint of inhibition in assay [3], the IC50, lay at 46.7 µM. Moreover, the inhibition result in assay [5] is “inactive”.
Consider `N=C(N)NCCC[C@H](NC(=O)c1ccccc1)C(=O)N[C@@H](CCCCN)C(=O)N[C@@H](CC1CCCCC1)C(N)=O` (Bz-Arg-Lys-[Cha]-NH2), for which the inhibition in assay [1] amounted to 19.1%; in assay [2] it was 80%. The same molecule came in with an IC50 in assay [3] of 8.2 µM. For the same molecule, in assay [5], the inhibition entry is “inactive”.
Taken in the same sequence, the figures for `CCC[C@H](NC(=O)[C@H](CCCCN)NC(=O)[C@H](CCCNC(=N)N)NC(=O)c1ccccc1)C(N)=O` (Bz-Arg-Lys-[Nva]-NH2) were 8.5%, 62%, 25.2 µM and “inactive”.
Take `N#Cc1ccc(C[C@H](NC(=O)[C@H](CCCCN)NC(=O)[C@H](CCCNC(=N)N)NC(=O)c2ccccc2)C(N)=O)cc1` (Bz-Arg-Lys-[Phe(4-CN)]-NH2): the figures for the inhibition in assay [1] and in assay [2] were 15.9% and 71.7%, respectively. Also, in assay [3], the IC50 was found to be 14.4 µM. The inhibition result in assay [5] is “inactive”.
In the case of `N=C(N)NCCC[C@H](NC(=O)c1ccccc1)C(=O)N[C@@H](CCCCN)C(=O)N[C@@H](Cc1ccc([N+](=O)[O-])cc1)C(N)=O` (Bz-Arg-Lys-[Phe(4-NO2)]-NH2), the inhibition in assay [1] worked out at 21.3%; in assay [2] it was 66.6%. Also, the IC50 in assay [3] is 17.5 µM. Moreover, in assay [5], the inhibition result is “inactive”.
By Ki is commonly meant a dissociation constant, usually derived from enzyme kinetics or from competition with a known ligand. Low readings indicate tighter binding, high ones weaker binding. Take `N=C(N)NCCC[C@H](NC(=O)c1ccccc1)C(=O)N[C@@H](CCCCN)C(=O)N[C@H](C(N)=O)c1ccccc1` (Bz-Arg-Lys-[Phg]-NH2): the inhibition in assay [1] stood at 39.3%; in assay [2], 95%. For the same molecule, the IC50 in assay [3] is 3.3 µM; in assay [6], 58 µM. Further, the inhibition entry in assay [5] was “inactive”. Moreover, in assay [6], affinity was put at a Ki of 49 µM.
On to `CC(C)(C)[C@H](NC(=O)[C@H](CCCCN)NC(=O)[C@H](CCCNC(=N)N)NC(=O)c1ccccc1)C(N)=O` (Bz-Arg-Lys-[Tle]-NH2), for which the inhibition in assay [1] turned out to be 11.7%; in assay [2], 18.8%. This molecule displayed an IC50 in assay [3] of 137 µM. Also, the inhibition entry in assay [5] was “inactive”.
In the case of `N=C(N)NCCC[C@H](NC(=O)c1ccccc1)C(=O)N[C@@H](CCCCN)C(=O)NCCC(N)=O` (Bz-Arg-Lys-[βAla]-NH2), the inhibition in assay [1] is 19.8%; in assay [2] it was 32.9%. Besides, in assay [3], 109 µM corresponded to half-maximal inhibition (IC50). In addition, the inhibition entry in assay [5] is “inactive”.
Take `N=C(N)NCCC[C@H](NC(=O)c1ccccc1)C(=O)N[C@@H](CCCCN)C(=O)NC(C(N)=O)C1CCCCC1` (stereo partly drawn) (Bz-Arg-Lys-[ξChg]-NH2): the inhibition is 12.1% in assay [1] and 71.7% in assay [2]. In assay [3], this molecule returned an IC50 of 17.4 µM. Moreover, the inhibition entry in assay [5] is “inactive”.
Taken in the same sequence, the figures for `N=C(N)NCCC[C@H](NC(=O)c1ccccc1)C(=O)N[C@@H](CCCCN)C(=O)N1CCCCC1C(N)=O` (stereo partly drawn) (Bz-Arg-Lys-[ξPip]-NH2) were 12.1%, 13.7%, 159 µM and “inactive”.
For `C#CCC(NC(=O)[C@H](CCCCN)NC(=O)[C@H](CCCNC(=N)N)NC(=O)c1ccccc1)C(N)=O` (stereo partly drawn) (Bz-Arg-Lys-[ξPra]-NH2), the values for the inhibition in assay [1], in assay [2] and in assay [5] were 14.3%, 72.5% and 5.2%, respectively. In assay [3], this molecule registered an IC50 of 17.5 µM.
Take `N=C(N)NCCC[C@H](NC(=O)c1ccccc1)C(=O)N[C@@H](CCCCN)C(=O)N1Cc2ccccc2CC1C(N)=O` (stereo partly drawn) (Bz-Arg-Lys-[ξTic]-NH2): the inhibition was found to be 17.8% in assay [1] and 41.6% in assay [2]. This molecule also yielded an IC50 in assay [3] of 65.8 µM. For the same molecule, the inhibition entry in assay [5] was “inactive”.
